Calls of active or inactive are those of the source. No cut-off for these calls is given here.
Tests used:
RAW264.7 [1] = assay: Inhibition of luminescence emission in mouse RAW264.7 cells transfected with luciferase plasmid containing universal promoter PKG at 70 uM after 6 hrs by luciferase reporter gene assay; assay type: functional, cell-based
In short: (§1)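 RAW 264.7 cells (5 × 10^5/well) in RPMI-1640 with 2% FBS, transfected with a PGK-promoter luciferase plasmid (1 μg/well) for 6 h at 37 °C, 5% CO2. Then treated 6 h with drug, dexamethasone 1 mM, pyrrolidine dithiocarbamate 500 μM or cycloheximide 70 μM. Cells lysed in Tris/NaCl/Tween buffer, pH 7.5, and luminescence read.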

Mus musculus [2] = assay: Inhibition of protein synthesis in carrageenan-induced mechanical inflammatory hyperalgesia male C57BL/6 mouse model assessed as inhibition of TNF production in inflamed tissue at 20 mg/kg, sc […] challenge and measured after 3 hrs by ELISA; assay type: functional, organism-based; parameters: dose 20 mg/kg
Mus musculus [3] = assay: Inhibition of protein synthesis in carrageenan-induced mechanical inflammatory hyperalgesia male C57BL/6 mouse model assessed as inhibition of IL-1beta production in inflamed tissue at 20 mg/kg, sc […] challenge and measured after 3 hrs by ELISA; assay type: functional, organism-based; parameters: dose 20 mg/kg
RAW264.7 [4] = assay: Inhibition of luminescence emission in mouse RAW264.7 cells transfected with luciferase plasmid containing universal promoter PKG at 1 mM after 6 hrs by luciferase reporter gene assay; assay type: functional, cell-based
In short: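 RAW 264.7 cells (5 × 10^5/well) in RPMI-1640 with 2% FBS were transfected with pmirGLO dual-luciferase plasmid (1 μg/well, PGK universal promoter) by FuGene 6 for 6 h at 37 °C, 5% CO2. Compound was added ([…] as printed) and incubated 6 h. Cells were lysed in TNT buffer, and luciferin luminescence was read. Controls: dexamethasone, PDTC, cycloheximide.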

RAW264.7 [5] = assay: Antiinflammatory activity against mouse RAW264.7 cells assessed as reduction of LPS-induced TNF mRNA expression cells at 1 mM treated 30 mins before LPS challenge measured after 3 hrs by qRT-PCR analysis; assay type: functional, cell-based
In short: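 RAW 264.7 macrophages (1.5 × 10^6 cells/well) in supplemented RPMI-1640 were pretreated with vehicle, test compound or dexamethasone (1 mM) before LPS stimulation. Cells were lysed in TRIzol, and TNF mRNA was measured by quantitative real-time PCR with GAPDH primers. Stock in DMSO diluted in RPMI-1640, final DMSO ≤0.5%.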

RAW264.7 [6] = assay: Inhibition of luminescence emission in mouse RAW264.7 cells transfected with luciferase plasmid containing universal promoter PKG at 500 uM after 6 hrs by luciferase reporter gene assay; assay type: functional, cell-based; in short: as §1
Mus musculus [7] = assay: Antiinflammatory activity in carrageenan-induced mechanical inflammatory hyperalgesia male C57BL/6 mouse model assessed as inhibition of IL-1beta production in inflamed tissue at 5 mg/kg, […] and measured after 3 hrs; assay type: functional, organism-based; parameters: dose 5 mg/kg
Mus musculus [8] = assay: Antihyperalgesic activity in sc dosed male C57BL/6 mouse assessed as reduction in carrageenan-induced mechanical inflammatory hyperalgesia […] and measured after 3 hrs; assay type: functional, organism-based
RAW264.7 [9] = assay: Antiinflammatory activity against mouse RAW264.7 cells assessed as reduction of LPS-induced TNF production compound pretreated 30 mins of LPS challenge measured after 4 hrs by ELISA; assay type: functional, cell-based
Mus musculus [10] = assay: Antiinflammatory activity in carrageenan-induced mechanical inflammatory hyperalgesia male C57BL/6 mouse model assessed as inhibition of TNF level production in inflamed tissue at 5 mg/kg, […] and measured after 3 hrs; assay type: functional, organism-based; parameters: dose 5 mg/kg
RAW264.7 [11] = assay: Inhibition of PGN-induced NF-kappaB activation in mouse RAW264.7 cells assessed as reduction luminescence emission at 0.001 to 10 uM pretreated 30 mins before LPS challenge measured after 4 hrs by luciferase reporter gene assay; assay type: cell-based
In short: (§2)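 RAW 264.7 NF-κB-luciferase reporter cells pretreated 30 min (0.001−10 μM) before stimulus: LPS 1 μg/mL, PGN 10 μg/mL, TNF 10 ng/mL or PMA 1 μg/mL. Cells lysed at 4 h; luciferin added, luminescence read. Expressed relative to stimulus alone set at 100%. Dexamethasone 1 mM control. n = 4–5.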

RAW264.7 [12] = assay: Inhibition of PMA-induced NF-kappaB activation in mouse RAW264.7 cells assessed as reduction luminescence emission at 0.001 to 10 uM pretreated 30 mins before LPS challenge measured after 4 hrs by luciferase reporter gene assay; assay type: cell-based; in short: as §2
RAW264.7 [13] = assay: Inhibition of luminescence emission in mouse RAW264.7 cells transfected with luciferase plasmid containing universal promoter PKG at 0.1 to 10 uM after 6 hrs by luciferase reporter gene assay; assay type: functional, cell-based; in short: as §1
RAW264.7 [14] = assay: Antiinflammatory activity against mouse RAW264.7 cells assessed as reduction of LPS-induced KC/CXCL1 production compound pretreated 30 mins of LPS challenge measured after 4 hrs by ELISA; assay type: functional, cell-based
RAW264.7 [15] = assay: Inhibition of LPS-induced NF-kappaB p65 translocation into nucleus in mouse RAW264.7 cells at 10 uM treated 30 mins before LPS challenge by Western blot analysis; assay type: cell-based
In short: (§3)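 RAW 264.7 cells treated before LPS. Cytoplasmic and nuclear fractions made by hypotonic/high-salt (420 mM NaCl) lysis; Bradford protein assay; 12% SDS-PAGE. Blots: IκB-α (1:1000) on cytoplasmic and p65 (1:300) on nuclear extracts, ECL detection. Nucleophosmin and actin as fraction markers; bands normalized to medium control.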

Mus musculus [16] = assay: Antiinflammatory activity in carrageenan-induced mechanical inflammatory hyperalgesia male C57BL/6 mouse model assessed as inhibition of KC/CXCL1 production in inflamed tissue at 5 mg/kg, […] and measured after 3 hrs; assay type: functional, organism-based; parameters: dose 5 mg/kg
RAW264.7 [17] = assay: Inhibition of LPS-induced NF-kappaB activation in mouse RAW264.7 cells assessed as reduction luminescence emission at 0.001 to 10 uM pretreated 30 mins before LPS challenge measured after 4 hrs by luciferase reporter gene assay; assay type: cell-based; in short: as §2
RAW264.7 [18] = assay: Antiinflammatory activity against mouse RAW264.7 cells assessed as reduction of LPS-induced TNF mRNA expression cells at 10 uM treated 30 mins before LPS challenge measured after 3 hrs by qRT-PCR analysis; assay type: functional, cell-based
RAW264.7 [19] = assay: Inhibition of TNF-induced NF-kappaB activation in mouse RAW264.7 cells assessed as reduction luminescence emission at 0.001 to 10 uM pretreated 30 mins before LPS challenge measured after 4 hrs by luciferase reporter gene assay; assay type: cell-based; in short: as §2
RAW264.7 [20] = assay: Inhibition of NF-kappaB-mediated IkappaBalpha degradation in LPS-induced mouse RAW264.7 cells at 10 uM treated 30 mins before LPS challenge by Western blot analysis; assay type: cell-based; in short: as §3
RAW264.7 [21] = assay: Antiinflammatory activity against mouse RAW264.7 cells assessed as reduction of LPS-induced IL-1beta production compound pretreated 30 mins of LPS challenge measured after 4 hrs by ELISA; assay type: functional, cell-based
[22] = system: peritoneal macrophages (Mus musculus); assay: Cytotoxicity against mouse peritoneal macrophages assessed as cell viability at 0.001 to 10 uM pretreated 30 mins by MTT assay in presence of LPS
Mus musculus [23] = assay: Antihyperalgesic activity in male C57BL/6 mouse assessed as reduction in carrageenan-induced mechanical inflammatory hyperalgesia at 5 mg/kg, […] and measured after 3 hrs; assay type: functional, organism-based; parameters: dose 5 mg/kg

SMILES: C[C@@H]1C[C@@H]([C@H](O)CC2CC(=O)NC(=O)C2)C(=O)[C@@H](C)C1
- inhibition (RAW264.7 [1]): Active
- inhibition (Mus musculus [2]): inactive
- inhibition (Mus musculus [3]): Active

SMILES: C[C@@H]1C[C@H]2[C@@H]3CCC4=CC(=O)C=C[C@]4(C)[C@@]3(F)[C@@H](O)C[C@]2(C)[C@@]1(O)C(=O)CO
- inhibition (RAW264.7 [4]): inactive
- inhibition (RAW264.7 [5]): Active

SMILES: S=C(S)N1CCCC1
- inhibition (RAW264.7 [6]): inactive

SMILES: COC(=O)[C@@]12OC[C@]34[C@H]([C@@H](O)[C@@H]1O)[C@@]1(C)[C@H](O)C(=O)C=C(C)[C@@H]1C[C@H]3OC(=O)[C@H](OC(C)=O)[C@@H]24 [ISOBRUCEIN B]
- inhibition (Mus musculus [7]): Active
- Activity (Mus musculus [8]): Dose-dependent effect
- inhibition (RAW264.7 [9]): Active
- inhibition (Mus musculus [10]): inactive
- inhibition (RAW264.7 [11]): Dose-dependent effect
- inhibition (RAW264.7 [12]): Dose-dependent effect
- inhibition (RAW264.7 [13]): Active
- inhibition (RAW264.7 [14]): Active
- Activity (RAW264.7 [15]): inactive
- inhibition (Mus musculus [16]): Active
- inhibition (RAW264.7 [17]): Dose-dependent effect
- inhibition (RAW264.7 [18]): inactive
- inhibition (RAW264.7 [19]): Dose-dependent effect
- Activity (RAW264.7 [20]): inactive
- inhibition (RAW264.7 [21]): Active
- Activity [22]: Non-toxic
- inhibition (Mus musculus [23]): Active

— ChEMBL document CHEMBL3425463, “The quassinoid isobrucein B reduces inflammatory hyperalgesia and cytokine production by post-transcriptional modulation” (J Nat Prod, 2015)
